Measurements as given in ChEMBL document CHEMBL4041502, “Zoanthamine-Type Alkaloids from the Zoanthid Zoanthus kuroshio Collected in Taiwan and Their Effects on Inflammation” (2016).

Assays:
Neutrophil [1] = assay: Anti-inflammatory activity in human neutrophils assessed as inhibition of fMLP/CB-induced superoxide anion production by measuring reduction of ferricytochrome c at 10 uM pretreated for 5 mins followed by fMLP/CB addition measured after 10 mins by spectrophotometric method relative to control; assay type: functional
Procedure, shortened: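 Donor neutrophils (healthy, 20−35 y) held 2 min at 37 °C in 0.5 mg/mL ferricytochrome c with 1 mM Ca2+, then 5 min with compound, then fMLP 100 nM/cytochalasin B 1 μg/mL for 10 min. Continuous 550 nm read with stirring. SOD-inhibitable (100 U/mL) difference converted using ε = 21.1/mM/10 mm. Inhibition % at 10 μM, mean ± SEM (n = 3, 4).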

Neutrophil [2] = assay: Anti-inflammatory activity in human neutrophils assessed as inhibition of fMLP/CB-induced elastase release at 10 uM using MeO-Suc-Ala-Ala-Pro-Val-p-nitroanilide as a substrate pretreated for 5 mins followed by fMLP/CB addition relative to control; assay type: functional
Procedure, shortened: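 Neutrophils from healthy donors aged 20−35 (venipuncture), equilibrated at 37 °C for 2 min with 100 μM MeO-Suc-Ala-Ala-Pro-Val-p-nitroanilide, then exposed to compound 5 min. Stimulus: 100 nM fMLP plus 0.5 μg/mL cytochalasin B. Elastase release followed continuously at 405 nm. Percent inhibition at 10 μM versus control, mean ± SEM (n = 3, 4).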

Row | SMILES | inhibition at 10 µM (Neutrophil [1]) [%] | inhibition at 10 µM (Neutrophil [2]) [%]
1 | CC1=CC(=O)[C@@H]2[C@@H](C1)[C@]13CO[C@@]4([C@H]1Cl)N1C[C@H]5C[C@H](C)C[C@]1(CC[C@@]4(C)[C@]1(COC(=O)C1)[C@H]3C(=O)[C@@H]2C)O5 | 23 | 25
2 | O=c1cc(N2CCOCC2)oc2c(-c3ccccc3)cccc12 [LY-294002] | 99 | 73
3 | CC1=CC(=O)[C@H]2[C@@H](C1)[C@]13CO[C@@]4([C@H]1O)N1C[C@H]5C[C@H](C)C[C@]1(CC[C@@]4(C)[C@]1(COC(=O)C1)[C@H]3C(=O)[C@@H]2C)O5 | 15 | 13
4 | CC1=CC(=O)[C@H]2[C@@H](C1)[C@]13CO[C@@]4(C1=O)N1C[C@H]5C[C@H](C)C[C@]1(CC[C@@]4(C)[C@]1(COC(=O)C1)[C@H]3C(=O)[C@@H]2C)O5 | 14 | 23
5 | CC1=CC(=O)[C@@H]2[C@@H](C1)C13C=C4N5C[C@@H]6O[C@@]5(CC[C@@]4(C)[C@]4(COC(=O)C4)[C@H]1[C@@](O)(OC3)[C@@H]2C)C[C@@H](C)[C@@H]6O | 14 | 25
6 | CC1=CC(=O)[C@@H]2[C@@H](C1)[C@]13CO[C@@]4([C@H]1O)N1C[C@H]5C[C@H](C)C[C@@]1(O5)[C@@H](O)C[C@@]4(C)[C@]1(COC(=O)C1)[C@H]3C(=O)[C@@H]2C | 11 | 27
7 | CC1=CC(=O)[C@@H]2[C@@H](C1)[C@]1(C)C=C3N4C[C@H]5C[C@H](C)C[C@]4(CC[C@@]3(C)[C@]3(COC(=O)C3)[C@H]1C(=O)[C@@H]2C)O5 | 18 | 30
8 | CC1=CC(=O)[C@@H]2[C@@H](C1)[C@]13CO[C@@]4([C@H]1O)N1C[C@H]5C[C@H](C)C[C@]1(CC[C@@]4(C)[C@]1(COC(=O)C1)[C@H]3C(=O)[C@@H]2C)O5 | 9 | 6
9 | CC1=CC(=O)[C@@H]2[C@@H](C1)[C@]13CO[C@@]4(C1=O)N1C[C@H]5C[C@H](C)C[C@@]1(O5)[C@@H](O)C[C@@]4(C)[C@]1(COC(=O)C1)[C@H]3C(=O)[C@@H]2C | 13 | 15
10 | CO[C@@H]1[C@@H](C)C[C@@H]2CN3[C@@]1(CC[C@@]1(C)[C@]4(COC(=O)C4)[C@H]4C(=O)[C@H](C)[C@@H]5C(=O)C=C(C)C[C@H]5[C@@]45CO[C@@]31C5=O)O2 | 20 | 33
11 | CC1=CC(=O)[C@@H]2[C@@H](C1)C13C=C4N5C[C@H]6C[C@H](C)C[C@]5(CC[C@@]4(C)[C@]4(COC(=O)C4)[C@H]1[C@@](O)(OC3)[C@@H]2C)O6 | 17 | 17
12 | CC1=CC(=O)[C@@H]2[C@@H](C1)[C@]13CO[C@@]4(C1=O)N1C[C@H]5C[C@H](C)C[C@]1(CC[C@@]4(C)[C@]1(COC(=O)C1)[C@H]3C(=O)[C@@H]2C)O5 | 7 | 27
13 | CC1=CC(=O)[C@@H]2[C@@H](C1)C13C=C4N5C[C@H]6C[C@H](C)[C@@H](I)[C@]5(CC[C@@]4(C)[C@]4(COC(=O)C4)[C@H]1[C@@](O)(OC3)[C@@H]2C)O6 | 24 | 43
